Laboratory results: paper PMC11455621 (Structure (London, England : 1993), 2024)
Changes are numbered by the printed parent chain. Each block holds one compound with its values, some of them ahead of it.

Legend:
HsFN3K WT = biological target: T1, HsFN3K WT (Homo sapiens, UniProt Q9H479); assay: Direct substrate phosphorylation assay; type: biochemical; conditions: glycated lysozyme 2mg/mL, 1 hour at 25°C (Figure S6D)
T1 sequence (Q9H479 1-309): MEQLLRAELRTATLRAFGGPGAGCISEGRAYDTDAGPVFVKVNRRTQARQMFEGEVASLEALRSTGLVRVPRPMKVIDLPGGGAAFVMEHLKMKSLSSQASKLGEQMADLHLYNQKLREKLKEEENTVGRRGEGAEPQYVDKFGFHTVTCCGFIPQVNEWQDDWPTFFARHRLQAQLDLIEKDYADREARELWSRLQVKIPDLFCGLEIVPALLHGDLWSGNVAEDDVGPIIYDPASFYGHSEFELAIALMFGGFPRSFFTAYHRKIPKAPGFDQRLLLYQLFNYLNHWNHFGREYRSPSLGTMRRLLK
In short: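 Lysozyme glycated with ribose or glucose (1:1 molar, 3 or 28 days, 50°C). Reaction: 10 or 20 μM FN3K, 2 mg/mL glycated lysozyme, 5 mM HEPES pH 7, 5 mM MgCl2, 100 μM ATP, 1 h at 25°C. Quenched in Laemmli dye, run on SDS-PAGE, fixed in methanol/acetic acid. Stained with Pro-Q Diamond, destained in acetonitrile/sodium acetate pH 4, imaged at 602 nm […]. Coomassie restain for loading.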

[1] = biological target: human Fructosamine-3-kinase (HsFN3K) (human) (UniProt Q9H479); assay: SEC
[2] = biological target: human Fructosamine-3-kinase (HsFN3K) (human) (UniProt Q9H479); assay: intact protein LC-MS
HsFN3K [3] = biological target: T2, HsFN3K (Homo sapiens, UniProt Q9H479); assay: Differential scanning fluorimetry; type: binding; conditions: DSF; for Tm increase versus HsFN3K alone: single ligand 250 μM
T2 sequence (Q9H479 1-309): T1 sequence (Q9H479 1-309)

HsFN3K W219A = biological target: T3, HsFN3K W219A (Homo sapiens, UniProt Q9H479, W219A); assay: Differential scanning fluorimetry; type: binding; conditions: DSF
T3 sequence (Q9H479 1-309 W219A): T1 sequence (Q9H479 1-309) with W219A

HsFN3K H288A [4] = biological target: T4, HsFN3K H288A (Homo sapiens, UniProt Q9H479, H288A); assay: ADP-Glo kinase kinetics, HsFN3K H288A; type: biochemical; conditions: H288A mutant vs WT HsFN3K
T4 sequence (Q9H479 1-309 H288A): T1 sequence (Q9H479 1-309) with H288A
In short: (§1)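 E. coli BL21(DE3)-expressed human FN3K, MBP-His6 tag removed by TEV, at 0.5 μM. Reaction: 200 μM ATP, 10 mM MgCl2, 0–100 μM DMF, room temperature. Time points quenched with ADP-Glo reagent (40 min), then detection reagent (40 min). Luminescence converted to ADP by ATP-to-ADP conversion curves. v0 taken from the linear slope, then Michaelis–Menten fit. SEM from ≥2 independent experiments.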

HsFN3K D234A [5] = biological target: T5, HsFN3K D234A (Homo sapiens, UniProt Q9H479, D234A); assay: Differential scanning fluorimetry; type: binding; conditions: DSF
T5 sequence (Q9H479 1-309 D234A): T1 sequence (Q9H479 1-309) with D234A

HsFN3K [6] = biological target: T2, HsFN3K; assay: Microscale thermophoresis; type: binding; conditions: MST
HsFN3K H291A [7] = biological target: T6, HsFN3K H291A (Homo sapiens, UniProt Q9H479, H291A); assay: ADP-Glo kinase kinetics, HsFN3K H291A; type: biochemical; conditions: H291A mutant vs WT HsFN3K
T6 sequence (Q9H479 1-309 H291A): T1 sequence (Q9H479 1-309) with H291A
In short: as §1

HsFN3K D217A [8] = biological target: T7, HsFN3K D217A (Homo sapiens, UniProt Q9H479, D217A); assay: Microscale thermophoresis; type: binding
T7 sequence (Q9H479 1-309 D217A): T1 sequence (Q9H479 1-309) with D217A

HsFN3K D217A [9] = biological target: T7, HsFN3K D217A; assay: Differential scanning fluorimetry; type: binding; conditions: DSF
HsFN3K D234A [10] = biological target: T5, HsFN3K D234A; assay: Microscale thermophoresis; type: binding; conditions: MST
HsFN3K H291A [11] = biological target: T6, HsFN3K H291A; assay: Differential scanning fluorimetry; type: binding; conditions: DSF
HsFN3K H288A [12] = biological target: T4, HsFN3K H288A; assay: Differential scanning fluorimetry; type: binding; conditions: DSF

Compound: human Fructosamine-3-kinase (HsFN3K) (from UniProt Q9H479 1-309) (enzyme)
stoichiometry N [1]: 2
stoichiometry N [2]: 2

Compound: Nc1ncnc2c1ncn2[C@@H]1O[C@H](COP(=O)(O)OP(=O)(O)NP(=O)(O)O)[C@@H](O)[C@H]1O [AMP-PNP, adenylyl-imidodiphosphate]
binding of ATP mimetic (HsFN3K [3]; HsFN3K WT (Figure S7)): readily bound to HsFN3K

Compound: O=C(CN1CCOCC1)[C@@H](O)[C@H](O)[C@H](O)CO [DMF, 1-Deoxy-1-morpholino-fructose]
ligand binding by Tm shift (HsFN3K W219A): did not bind DMF
increase of Km for DMF versus wildtype (HsFN3K H288A [4]): 3 fold
Tm shift in the presence of ATP or DMF individually or together (HsFN3K D234A [5]): no observable Tm shift
binding of DMF in the absence of ATP (HsFN3K [6]; HsFN3K WT, absence of ATP): did not bind DMF
increase of Km for DMF versus wildtype (HsFN3K H291A [7]): 3.5 fold
binding of DMF (HsFN3K D217A [8]; MST): lost the ability to bind DMF
ligand binding by Tm shift (HsFN3K D217A [9]): lost binding to DMF
substrate (DMF) engagement in presence of AMP-PNP (HsFN3K [3]; HsFN3K WT, AMP-PNP instead of ATP (Figure S7)): prevented substrate engagement
melting temperature (Tm) with both ATP and DMF (HsFN3K [3]; HsFN3K WT, ATP+DMF 250 μM): 65.2 ± 0.6 °C
Tm shift of ATP and DMF compared to ATP alone (HsFN3K [3]; HsFN3K WT, DMF added with ATP): ~ 2 °C
Tm increase versus HsFN3K alone (HsFN3K [3]; HsFN3K WT): did not alter the Tm
binding of ATP and DMF (HsFN3K D234A [10]): impaired binding
Tm shift on DMF binding (HsFN3K H291A [11]): 3.6 °C
Tm shift on DMF binding (HsFN3K H288A [12]): 0.6 °C

Other lines, results leading:

substrate phosphorylation (HsFN3K WT): able to phosphorylate
Compound: glycated lysozyme: crystallization grade lysozyme incubated with ribose or glucose; protein substrate of FN3K

ligand binding by Tm shift (HsFN3K W219A): retained the ability to bind ATP
Tm shift in the presence of ATP or DMF individually or together (HsFN3K D234A [5]): no observable Tm shift
Kd (HsFN3K [6]; read-out: binding affinity (KD) for ATP, fluorescently labeled HsFN3K WT, 25°C): 3.9 ± 3.4 µM
Kd (HsFN3K D217A [8]; read-out: binding affinity (KD) for ATP, MST): 3.5 ± 2.3 µM
ligand binding by Tm shift (HsFN3K D217A [9]): retained the ability to bind ATP
melting temperature (Tm) with ligand (HsFN3K [3]; HsFN3K WT, ligand 250 μM, apo Tm 56.9 ± 0.7°C): 63.2 ± 0.5 °C
Tm increase versus HsFN3K alone (HsFN3K [3]; HsFN3K WT): ~ 6 °C
binding of ATP and DMF (HsFN3K D234A [10]): impaired binding
ATP binding (HsFN3K H291A [11]): retained the ability to bind ATP
ATP binding (HsFN3K H288A [12]): retained the ability to bind ATP
Compound: Nc1ncnc2c1ncn2[C@@H]1O[C@H](COP(=O)(O)OP(=O)(O)OP(=O)([O-])[O-])[C@@H](O)[C@H]1O.[Na+].[Na+] [ATP, Adenosine-5-triphosphate disodium salt]
